Measured values published in ChEMBL document CHEMBL1125307, “Novel 1,2,4-oxadiazoles and 1,2,4-thiadiazoles as dual 5-lipoxygenase and cyclooxygenase inhibitors” (J Med Chem, 1992).
Active and inactive are the calls of the source. The calls are words filed in the database; no cut-off is given here.

What was measured:
[1] = target: T1, Polyunsaturated fatty acid 5-lipoxygenase (Rattus norvegicus, UniProt P12527); experiment: Evaluated in vitro for its inhibitory activity against 5-lipoxygenase
T1 sequence (P12527 whole entry): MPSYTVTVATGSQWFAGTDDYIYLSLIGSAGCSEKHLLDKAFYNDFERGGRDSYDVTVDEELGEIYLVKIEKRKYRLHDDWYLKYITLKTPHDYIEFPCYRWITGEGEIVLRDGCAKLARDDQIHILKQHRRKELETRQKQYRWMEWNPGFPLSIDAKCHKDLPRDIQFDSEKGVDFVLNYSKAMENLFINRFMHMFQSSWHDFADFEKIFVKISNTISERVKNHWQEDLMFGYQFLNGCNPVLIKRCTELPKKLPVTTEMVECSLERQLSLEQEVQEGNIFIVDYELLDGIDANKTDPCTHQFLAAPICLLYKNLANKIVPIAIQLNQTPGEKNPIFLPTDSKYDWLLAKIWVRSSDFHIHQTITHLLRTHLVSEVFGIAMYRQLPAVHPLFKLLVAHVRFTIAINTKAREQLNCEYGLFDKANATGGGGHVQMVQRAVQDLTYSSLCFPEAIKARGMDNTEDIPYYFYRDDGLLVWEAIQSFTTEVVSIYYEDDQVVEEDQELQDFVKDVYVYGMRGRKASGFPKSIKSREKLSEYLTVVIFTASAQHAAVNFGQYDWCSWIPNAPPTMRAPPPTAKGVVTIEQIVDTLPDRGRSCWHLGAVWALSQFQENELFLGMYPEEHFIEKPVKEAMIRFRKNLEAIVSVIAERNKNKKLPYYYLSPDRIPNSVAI

[2] = species: Rattus norvegicus; experiment: Ratio of IC50 against 5-LO to that of CO enzyme.
Outline: (§1)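 In ionophore-stimulated RBL-1 cells (2×10^6/mL, PBS with 1.0 mM Ca, 10 min compound preincubation at room temperature, 5 μM A23187 for 7 min at 37 °C), supernatant LTB₄ (5-LO) and PGF₂α (CO) were each quantified by RIA over 0.10–10.0 μM. IC50s came from linear regression, and the ratio is the 5-LO IC50 over the CO IC50.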

[3] = system: Rattus norvegicus; experiment: Evaluated for the antiinflammatory activity by measuring the dose (po) which inhibited Mycobacterium induced foot-pad edema in rats; format: functional
[4] = system: Rattus norvegicus; experiment: Evaluated for the percent rats with ulcers at the dose of 200 mg/kg (number of animals used per group in the experiment are 10 ); format: functional
Outline: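 Male outbred Wistar rats (100-250 g) fasted 24 h, given compound orally in 0.5% HPMC (2 mL/kg), then denied food and water 6 more h. Killed with CO2; stomachs opened along greater curvature and scored for ulcers. Percent of rats with ulcers per dose; up to 200 mg/kg po, 10 rats per dose.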

[5] = system: Rattus norvegicus; experiment: Evaluated for the antiinflammatory activity by measuring the percentage inhibition of edema in the carrageenan foot-pad edema test at the dose of 10 mg/kg; format: functional
Outline: (§2)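 Male Wistar rats dosed orally (0.5% HPMC/0.2% Tween 80 or Labrafils, 10 mL/kg) 1 h before subplantar injection of 0.10 mL 1% carrageenan into right hind paw under light anesthesia. Paw volume by mercury plethysmography at challenge and 5 h later; percent inhibition ± SEM versus vehicle group. Doses 10.0 and 30.0 mg/kg po, 7-14 rats per dose.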

[6] = system: Rattus norvegicus; experiment: Evaluated for the antiinflammatory activity by measuring the percentage inhibition of edema in the carrageenan foot-pad edema test at the dose of 30 mg/kg; format: functional; outline: as §2
[7] = target: T2, Cyclooxygenase (Rattus norvegicus, UniProt P35355+Q63921); experiment: Evaluated in vitro for its inhibitory activity against Prostaglandin G/H synthase; format: protein assay
T2 sequence (P35355 whole entry): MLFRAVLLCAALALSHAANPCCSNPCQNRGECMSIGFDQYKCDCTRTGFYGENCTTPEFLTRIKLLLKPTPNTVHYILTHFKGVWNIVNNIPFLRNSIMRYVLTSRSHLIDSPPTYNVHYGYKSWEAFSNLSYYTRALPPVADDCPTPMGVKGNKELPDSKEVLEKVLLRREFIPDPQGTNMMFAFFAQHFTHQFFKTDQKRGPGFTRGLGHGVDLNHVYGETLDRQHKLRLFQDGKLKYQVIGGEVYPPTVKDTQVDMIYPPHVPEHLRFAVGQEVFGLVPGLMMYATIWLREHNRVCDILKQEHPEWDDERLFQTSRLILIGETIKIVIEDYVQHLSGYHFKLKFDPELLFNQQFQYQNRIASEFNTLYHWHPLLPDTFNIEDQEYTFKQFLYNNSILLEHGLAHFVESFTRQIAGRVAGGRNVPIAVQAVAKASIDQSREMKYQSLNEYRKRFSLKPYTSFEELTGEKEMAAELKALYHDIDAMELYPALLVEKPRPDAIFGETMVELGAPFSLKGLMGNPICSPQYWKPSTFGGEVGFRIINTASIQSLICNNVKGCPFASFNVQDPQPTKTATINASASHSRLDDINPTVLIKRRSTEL
T2 sequence (Q63921 whole entry): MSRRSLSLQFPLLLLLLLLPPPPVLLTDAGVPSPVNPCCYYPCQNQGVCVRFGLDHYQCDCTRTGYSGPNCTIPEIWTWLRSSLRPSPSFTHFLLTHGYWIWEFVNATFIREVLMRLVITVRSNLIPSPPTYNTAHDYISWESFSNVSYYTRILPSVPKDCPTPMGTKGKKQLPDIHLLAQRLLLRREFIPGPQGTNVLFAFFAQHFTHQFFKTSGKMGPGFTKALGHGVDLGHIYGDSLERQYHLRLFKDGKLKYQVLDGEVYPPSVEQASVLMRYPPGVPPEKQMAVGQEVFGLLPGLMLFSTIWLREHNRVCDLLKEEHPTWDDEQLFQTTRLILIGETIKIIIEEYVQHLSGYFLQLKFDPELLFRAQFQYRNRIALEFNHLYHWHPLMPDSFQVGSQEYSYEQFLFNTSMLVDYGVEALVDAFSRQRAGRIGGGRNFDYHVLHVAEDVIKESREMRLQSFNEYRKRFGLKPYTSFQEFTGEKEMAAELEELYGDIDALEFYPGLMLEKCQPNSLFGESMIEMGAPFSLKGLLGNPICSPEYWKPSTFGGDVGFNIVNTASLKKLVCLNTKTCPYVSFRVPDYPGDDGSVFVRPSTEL

[8] = system: Rattus norvegicus; experiment: Compound was evaluated for the antiinflammatory activity by measuring the dose (po) which inhibited Mycobacterium induced foot-pad edema in rats; N=Inactive, <30% inhibition at 10 mg/kg po; format: functional, organism-based; design: dose 10 mg/kg
[9] = target: T1, Polyunsaturated fatty acid 5-lipoxygenase; experiment: Evaluated in vitro for its inhibitory activity against 5-lipoxygenase; N=Inactive, <50% inhibition at 10 uM concentration
Outline: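 RBL-1 cells grown in MEM + 12% FBS, washed in PBS pH 7.4, resuspended at 2×10^6 cells/mL in PBS with 1.0 mM calcium. Preincubated 10 min at room temperature with compound in DMSO, then stimulated with A23187 (5 μM) 7 min at 37 °C; stopped on ice. Supernatant LTB4 by radioimmunoassay.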

[10] = system: Rattus norvegicus; experiment: Compound was evaluated for the antiinflammatory activity by measuring the percentage inhibition of edema in the carrageenan foot-pad edema test at the dose of 30 mg/kg; N=Inactive, <25% inhibition; format: functional, organism-based; design: dose 30 mg/kg; outline: as §2
[11] = target: T3, Polyunsaturated fatty acid 5-lipoxygenase (Rattus norvegicus) (UniProt P12527); conditions: at 10 µM
T3 sequence (whole entry): T1 sequence (P12527 whole entry)

[12] = species: Rattus norvegicus; experiment: Ratio of IC50 against 5-LO and COX; outline: as §1
[13] = system: Rattus norvegicus; experiment: Compound was evaluated for the antiinflammatory activity by taking the percentage inhibition of edema in the carrageenan foot-pad edema test at the dose of 30 mg/kg; format: functional; outline: as §2
[14] = target: T1, Polyunsaturated fatty acid 5-lipoxygenase; experiment: Inhibitory activity against 5-Lipoxygenase
Outline: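 Rat basophilic leukemia RBL-1 cells were grown in suspension in MEM with 12% FBS, washed, and resuspended at 2×10^6 cells/mL in PBS pH 7.4 with 1.0 mM calcium. Compound in DMSO was preincubated 10 min at room temperature, then 5 μM A23187 was added for 7 min at 37 °C. LTB₄ in the supernatant was measured by RIA at 0.10–10.0 μM. IC50 was determined by linear regression.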

[15] = system: Rattus norvegicus; experiment: Compound was evaluated for the antiinflammatory activity by taking the percentage inhibition of edema in the carrageenan foot-pad edema test at the dose of 10 mg/kg; format: functional; outline: as §2

Row | SMILES | IC50 [1] [µM] | Ratio [2] | IC50 [7] [µM] | IC50 [9] | inhibition in vivo at 10 mg/kg [5] [%] | inhibition in vivo at 30 mg/kg [6] [%] | also measured
1 | C/N=C(\N)Nc1nc(-c2cc(C(C)(C)C)c(O)c(C(C)(C)C)c2)ns1.Cl | 0.37 | 0.084 | 4.4 | – | 18 | 38.9 | ID40 [3]: 6 mg/kg; Activity [4]: 0%
2 | CN(C)Cc1nc(-c2cc(C(C)(C)C)c(O)c(C(C)(C)C)c2)no1.Cl | 7.7 | 10.5 | 0.73 | – | – | – | –
3 | CC(C)(C)c1cc(-c2nsc(N)n2)cc(C(C)(C)C)c1O | 0.33 | 0.15 | 2.2 | – | – | – | –
4 | CC(C)(C)c1cc(-c2nc(CN3CCCC3)no2)cc(C(C)(C)C)c1O | – | – | – | Inactive | – | – | –
5 | CC(C)(C)c1cc(-c2nc(=S)o[nH]2)cc(C(C)(C)C)c1O | 3.4 | – | – | – | – | – | –
6 | CCOC(=O)c1nc(-c2cc(C(C)(C)C)c(O)c(C(C)(C)C)c2)ns1 | – | – | – | – | – | – | inhibition [11]: 91%
7 | CC(C)(C)c1cc(-c2noc(O)n2)cc(C(C)(C)C)c1O | – | – | 4.7 | Inactive | – | – | –
8 | CCO/C=N/c1noc(-c2cc(C(C)(C)C)c(O)c(C(C)(C)C)c2)n1 | – | – | 7.2 | – | – | – | Ratio [12]: 0.21; inhibition in vivo at 30 mg/kg [13]: 37.3%; IC50 [14]: 1.5 µM; inhibition in vivo at 10 mg/kg [15]: 21%

Now from value to molecule, other results behind:

Row | IC50 [1] [µM] | Ratio [2] | IC50 [7] [µM] | IC50 [9] | SMILES | inhibition in vivo at 10 mg/kg [5] [%] | inhibition in vivo at 30 mg/kg [6] [%] | also measured
9 | 6.8 | 15 | 0.45 | – | CN(C)Cc1noc(-c2cc(C(C)(C)C)c(O)c(C(C)(C)C)c2)n1.Cl | 34.6 | 50.3 | ID40 [8]: inactive
10 | – | – | – | Inactive | CC(=O)Nc1noc(-c2cc(C(C)(C)C)c(O)c(C(C)(C)C)c2)n1 | – | – | inhibition [10]: inactive
11 | – | – | – | Inactive | CC(C)(C)c1cc(-c2nc(NC=O)no2)cc(C(C)(C)C)c1O | 51.5 | 54.3 | ID40 [8]: inactive
12 | 3.6 | 1.9 | 1.9 | – | CC(C)(C)c1cc(-c2nc(N)no2)cc(C(C)(C)C)c1O | 43.6 | 32.9 | ID40 [8]: inactive
13 | 3.3 | 7.2 | 0.46 | – | Cc1noc(-c2cc(C(C)(C)C)c(O)c(C(C)(C)C)c2)n1 | – | – | inhibition [10]: inactive
